Measurements published in ChEMBL document CHEMBL4017468, “Synthesis and biological evaluation of pyrimidine derivatives with diverse azabicyclic ether/amine as novel GPR119 agonist” (Bioorg Med Chem Lett, 2017).

Tests used:
[1] = target: T1, Glucose-dependent insulinotropic receptor (Homo sapiens) (UniProt Q8TDV5); experiment: Agonist activity at human GPR119 expressed in HEK293 cells assessed as increase in cAMP stimulation measured after 60 mins by TR-FRET assay relative to oleoylethanolamide; type: functional, cell-based
T1 sequence (whole entry): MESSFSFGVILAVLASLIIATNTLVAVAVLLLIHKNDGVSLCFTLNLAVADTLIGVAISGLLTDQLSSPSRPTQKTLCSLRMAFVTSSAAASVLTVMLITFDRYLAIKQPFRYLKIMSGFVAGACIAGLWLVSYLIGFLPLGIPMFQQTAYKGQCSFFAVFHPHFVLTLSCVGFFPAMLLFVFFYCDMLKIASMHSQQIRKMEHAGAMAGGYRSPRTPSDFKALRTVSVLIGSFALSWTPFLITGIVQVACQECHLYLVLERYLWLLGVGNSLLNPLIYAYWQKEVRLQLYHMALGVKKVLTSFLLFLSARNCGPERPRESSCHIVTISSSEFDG
Outline: (§1)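 HEK293 cells seeded at 4×10^3 cells/well, grown 24 h, then transiently transfected with a GPR119 expression plasmid using Lipofectamine/Plus. After 24 h, compounds were added in KRBH buffer with 0.1% BSA and 500 μM IBMX for 60 min at 37 °C. Cells were lysed 10 min at room temperature (50 mM phosphate, 1 M KF, 1.25% Triton X-100, pH 7.0). cAMP was read by HTRF. EC50 was taken as the concentration giving 50% of OEA-stimulated cAMP, and %max as the response relative to maximal OEA effect.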

[2] = target: T2, Glucose-dependent insulinotropic receptor (Homo sapiens, UniProt Q8TDV5); experiment: Agonist activity at human GPR119 expressed in HEK293 cells assessed as increase in cAMP stimulation measured after 60 mins by TR-FRET assay; type: functional, cell-based; outline: as §1
T2 sequence (Q8TDV5 whole entry): T1 sequence (whole entry)

SMILES	%max [1] [%]	EC50 [2] [nM]
CC(C)(C)OC(=O)N1CC2CC1CC2Oc1ncnc(Nc2ccc(S(C)(=O)=O)cc2F)c1[N+](=O)[O-] (stereo unspecified)	86.7	5.6
CC(C)(C)OC(=O)N1CC2CC(Oc3ncnc(Nc4ccc(S(C)(=O)=O)cc4)c3[N+](=O)[O-])C1C2 (stereo unspecified)	58.4	315
CCCCCCCC/C=C\CCCCCCCC(=O)NCCO	100	–
CC(C)(C)OC(=O)N1C[C@@H]2CC[C@@H]1C[C@@H]2Oc1ncnc(Nc2ccc(S(C)(=O)=O)cc2F)c1[N+](=O)[O-] (relative stereo)	112	1.2
CC(C)(C)OC(=O)N1CC2CC(Nc3ncnc(Nc4ccc(S(C)(=O)=O)cc4)c3[N+](=O)[O-])C1C2 (stereo in doubt; 27f) [listing 2 of 2 here]	38.9	–
CC(C)(C)OC(=O)N1CC2CC(Nc3ncnc(Nc4ccc(S(C)(=O)=O)cc4F)c3[N+](=O)[O-])C1C2 (stereo in doubt; 27g) [listing 1 of 2 here]	–	236
CC(C)(C)OC(=O)N1CC2CC(Nc3ncnc(Nc4ccc(S(C)(=O)=O)cc4F)c3[N+](=O)[O-])C1C2 (stereo in doubt; 27g) [listing 2 of 2 here]	63.4	–
CC(C)(C)OC(=O)N1CC2CC1CC2Nc1ncnc(Nc2ccc(S(C)(=O)=O)cc2F)c1[N+](=O)[O-] (stereo in doubt; 27i) [listing 1 of 2 here]	–	4.9
CC(C)(C)OC(=O)N1CC2CC1CC2Nc1ncnc(Nc2ccc(S(C)(=O)=O)cc2)c1[N+](=O)[O-] (stereo in doubt; 27j) [listing 2 of 2 here]	94.3	–
CC(C)(C)OC(=O)N1CC2CC1CC2Nc1ncnc(Nc2ccc(S(C)(=O)=O)cc2F)c1[N+](=O)[O-] (stereo in doubt; 27k) [listing 1 of 2 here]	–	> 10000
CC(C)(C)OC(=O)N1CC2CC1CC2Nc1ncnc(Nc2ccc(S(C)(=O)=O)cc2F)c1[N+](=O)[O-] (stereo in doubt; 27k) [listing 2 of 2 here]	34.8	–
CC(C)(C)OC(=O)N1CC2CC1CC2Nc1ncnc(Nc2ccc(S(C)(=O)=O)cc2)c1[N+](=O)[O-] (stereo in doubt; 27l) [listing 1 of 2 here]	–	> 10000
CC(C)(C)OC(=O)N1CC2CC1CC2Nc1ncnc(Nc2ccc(S(C)(=O)=O)cc2)c1[N+](=O)[O-] (stereo in doubt; 27l) [listing 2 of 2 here]	25.1	–
CC(C)(C)OC(=O)N1CC2CCC1CC2Oc1ncnc(Nc2ccc(S(C)(=O)=O)cc2)c1[N+](=O)[O-] (stereo in doubt; 27n) [listing 1 of 2 here]	–	3.1
CC(C)(C)OC(=O)N1CC2CCC1CC2Oc1ncnc(Nc2ccc(S(C)(=O)=O)cc2)c1[N+](=O)[O-] (stereo in doubt; 27n) [listing 2 of 2 here]	71.9	–
CC(C)(C)OC(=O)N1CC2CCC1CC2Nc1ncnc(Nc2ccc(S(C)(=O)=O)cc2F)c1[N+](=O)[O-] (stereo in doubt; 27q) [listing 1 of 2 here]	–	1.8
CC(C)(C)OC(=O)N1CC2CCC1CC2Nc1ncnc(Nc2ccc(S(C)(=O)=O)cc2F)c1[N+](=O)[O-] (stereo in doubt; 27q) [listing 2 of 2 here]	104	–
CC(C)(C)OC(=O)N1CC2CCC1CC2Nc1ncnc(Nc2ccc(S(C)(=O)=O)cc2)c1[N+](=O)[O-] (stereo in doubt; 27r) [listing 2 of 2 here]	78.9	–
CC(C)(C)OC(=O)N1CC2CCC1CC2Nc1ncnc(Nc2ccc(S(C)(=O)=O)cc2F)c1[N+](=O)[O-] (stereo in doubt; 27s) [listing 2 of 2 here]	63.2	–
CC(C)(C)OC(=O)N1CC2CCC1CC2Nc1ncnc(Nc2ccc(S(C)(=O)=O)cc2)c1[N+](=O)[O-] (stereo in doubt; 27t) [listing 2 of 2 here]	58.1	–

Results, then the molecule that gave them:

%max [1] [%]	EC50 [2] [nM]	SMILES
32.9	> 10000	CC(C)(C)OC(=O)N1CC2CCC1CC2Oc1ncnc(Nc2ccc(S(C)(=O)=O)cc2F)c1[N+](=O)[O-] (stereo unspecified)
101	110	CC(C)(C)OC(=O)N1CC2CC1CC2Oc1ncnc(Nc2ccc(S(C)(=O)=O)cc2)c1[N+](=O)[O-] (stereo unspecified)
52.6	77.7	CC(C)(C)OC(=O)N1CC2CC(Oc3ncnc(Nc4ccc(S(C)(=O)=O)cc4F)c3[N+](=O)[O-])C1C2 (stereo unspecified)
–	53	CC(C)(C)OC(=O)N1CC2CC(Nc3ncnc(Nc4ccc(S(C)(=O)=O)cc4F)c3[N+](=O)[O-])C1C2 (stereo in doubt; 27e) [listing 1 of 2 here]
76.7	–	CC(C)(C)OC(=O)N1CC2CC(Nc3ncnc(Nc4ccc(S(C)(=O)=O)cc4F)c3[N+](=O)[O-])C1C2 (stereo in doubt; 27e) [listing 2 of 2 here]
–	> 1000	CC(C)(C)OC(=O)N1CC2CC(Nc3ncnc(Nc4ccc(S(C)(=O)=O)cc4)c3[N+](=O)[O-])C1C2 (stereo in doubt; 27f) [listing 1 of 2 here]
–	> 10000	CC(C)(C)OC(=O)N1CC2CC(Nc3ncnc(Nc4ccc(S(C)(=O)=O)cc4)c3[N+](=O)[O-])C1C2 (stereo in doubt; 27h) [listing 1 of 2 here]
21.6	–	CC(C)(C)OC(=O)N1CC2CC(Nc3ncnc(Nc4ccc(S(C)(=O)=O)cc4)c3[N+](=O)[O-])C1C2 (stereo in doubt; 27h) [listing 2 of 2 here]
97	–	CC(C)(C)OC(=O)N1CC2CC1CC2Nc1ncnc(Nc2ccc(S(C)(=O)=O)cc2F)c1[N+](=O)[O-] (stereo in doubt; 27i) [listing 2 of 2 here]
–	48.2	CC(C)(C)OC(=O)N1CC2CC1CC2Nc1ncnc(Nc2ccc(S(C)(=O)=O)cc2)c1[N+](=O)[O-] (stereo in doubt; 27j) [listing 1 of 2 here]
–	> 10000	CC(C)(C)OC(=O)N1CC2CCC1CC2Oc1ncnc(Nc2ccc(S(C)(=O)=O)cc2)c1[N+](=O)[O-] (stereo in doubt; 27p) [listing 1 of 2 here]
44.7	–	CC(C)(C)OC(=O)N1CC2CCC1CC2Oc1ncnc(Nc2ccc(S(C)(=O)=O)cc2)c1[N+](=O)[O-] (stereo in doubt; 27p) [listing 2 of 2 here]
–	5.6	CC(C)(C)OC(=O)N1CC2CCC1CC2Nc1ncnc(Nc2ccc(S(C)(=O)=O)cc2)c1[N+](=O)[O-] (stereo in doubt; 27r) [listing 1 of 2 here]
–	5.3	CC(C)(C)OC(=O)N1CC2CCC1CC2Nc1ncnc(Nc2ccc(S(C)(=O)=O)cc2F)c1[N+](=O)[O-] (stereo in doubt; 27s) [listing 1 of 2 here]
–	6.4	CC(C)(C)OC(=O)N1CC2CCC1CC2Nc1ncnc(Nc2ccc(S(C)(=O)=O)cc2)c1[N+](=O)[O-] (stereo in doubt; 27t) [listing 1 of 2 here]
